Reference: EPA's CvTdb concentration-time database

What was measured:
Rat [1] = test: concentration in plasma after dosing; conditions: dosed: 2-Hydroxy-4-methoxybenzophenone, 250 mg/kg, oral, Female, F344
Rat [2] = test: concentration in plasma after dosing; conditions: dosed: 2-Hydroxy-4-methoxybenzophenone, 100 mg/kg, oral, Male, F344
Mouse [3] = test: concentration in plasma after dosing; conditions: 10 min; dosed: 2-Hydroxy-4-methoxybenzophenone; 500 mg/kg; oral; Male; B6C3F1
Rat [4] = test: concentration in plasma after dosing; conditions: dosed: 2-Hydroxy-4-methoxybenzophenone, 100 mg/kg, oral, Female, F344
Mouse [5] = test: concentration in plasma after dosing; conditions: 3 h; dosed: 2-Hydroxy-4-methoxybenzophenone; 50 mg/kg; iv; Male; B6C3F1
Mouse [6] = test: concentration in plasma after dosing; conditions: 10 min; dosed: 2-Hydroxy-4-methoxybenzophenone; 50 mg/kg; iv; Male; B6C3F1
Mouse [7] = test: concentration in plasma after dosing; conditions: 3 h; dosed: 2-Hydroxy-4-methoxybenzophenone; 250 mg/kg; oral; Male; B6C3F1
Rat [8] = test: concentration in plasma after dosing; conditions: 0.25 h; dosed: 2-Hydroxy-4-methoxybenzophenone; 500 mg/kg; oral; Female; F344
Rat [9] = test: concentration in plasma after dosing; conditions: dosed: 2-Hydroxy-4-methoxybenzophenone, 250 mg/kg, oral, Female, F344; remark: listed apart in the source
Mouse [10] = test: concentration in plasma after dosing; conditions: 3 h; dosed: 2-Hydroxy-4-methoxybenzophenone; 250 mg/kg; oral; Male; B6C3F1; remark: listed apart in the source
Mouse [11] = test: concentration in plasma after dosing; conditions: 2 h; dosed: 2-Hydroxy-4-methoxybenzophenone; 50 mg/kg; iv; Female; B6C3F1
Rat [12] = test: concentration in plasma after dosing; conditions: 0.25 h; dosed: Primidone; 80 mg/kg; oral; Female; Harlan Sprague-Dawley
Rat [13] = test: concentration in plasma after dosing; conditions: 6 h; dosed: Primidone; 130 mg/kg; oral; Female; F344
Hamster = test: concentration in plasma after dosing; conditions: dosed: 2,4-Dichlorophenoxyacetic acid, Male, Syrian Golden
Method in brief: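 Points were largely digitised from plot screenshots with WebPlotDigitizer or otherwise copied from tables, and they remain in the units each source reported. They come from published in vivo toxicokinetic studies and two structured collections. Sampling and analytical methods follow each source and were often not reported.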

Rat [14] = test: concentration in brain after dosing; conditions: 5 min; dosed: alpha-Thujone; 50 mg/kg; oral; Female; Harlan Sprague Dawley
Rat [15] = test: concentration in plasma after dosing; conditions: 6 h; dosed: alpha-Thujone; 25 mg/kg; oral; Male; Harlan Sprague Dawley
Rat [16] = test: concentration in plasma after dosing; conditions: 5 min; dosed: alpha-Thujone; 50 mg/kg; oral; Female; Harlan Sprague Dawley
Rat [17] = test: concentration in brain after dosing; conditions: 5 min; dosed: alpha-Thujone; 50 mg/kg; oral; Female; Harlan Sprague Dawley; remark: listed apart in the source
Rat [18] = test: concentration in plasma after dosing; conditions: 5 min; dosed: alpha-Thujone; 50 mg/kg; oral; Female; Harlan Sprague Dawley; remark: listed apart in the source
Rat [19] = test: concentration in brain after dosing; conditions: 6 h; dosed: alpha-Thujone; 25 mg/kg; oral; Male; Harlan Sprague Dawley
Rat [20] = test: concentration in liver after dosing; conditions: 24 h; dosed: Perfluorohexane-1-sulphonic acid – potassium salt; 16 mg/kg; oral; Female; Harlan Sprague Dawley
Rat [21] = test: concentration in liver after dosing; conditions: 192 h; dosed: Perfluorohexane-1-sulphonic acid – potassium salt; 16 mg/kg; oral; Female; Harlan Sprague Dawley
Rat [22] = test: concentration in brain after dosing; conditions: 3 h; dosed: Perfluorohexane-1-sulphonic acid – potassium salt; 16 mg/kg; oral; Female; Harlan Sprague Dawley
Rat [23] = test: concentration in plasma after dosing; conditions: 5 min; dosed: Pyridine; 10 mg/kg; iv; Male; F344
Rat [24] = test: concentration in plasma after dosing; conditions: 2 h; dosed: Pyridine; 5 mg/kg; oral; Male; F344
Rat [25] = test: concentration in plasma after dosing; conditions: dosed: Pyridine, 5 mg/kg, iv, Male, F344
Rat [26] = test: concentration in plasma after dosing; conditions: 10 min; dosed: Pyridine; 10 mg/kg; oral; Male; F344
Rat [27] = test: concentration in plasma after dosing; conditions: dosed: Methyleugenol, 37 mg/kg, oral, Female, F344/N
Rat [28] = test: concentration in plasma after dosing; conditions: dosed: Methyleugenol, 37 mg/kg, oral, Male, F344/N
Rat [29] = test: concentration in plasma after dosing; conditions: dosed: Methyleugenol, 37 mg/kg, oral, Male, F344/N; remark: listed apart in the source
Rat [30] = test: concentration in plasma after dosing; conditions: dosed: Methyleugenol, 37 mg/kg, oral, Male, F344/N; remark: listed apart in the source

Compound `O=C(c1ccccc1)c1ccc(O)cc1O` [2,4-Dihydroxybenzophenone] has a concentration in plasma (Rat [1]; 10 min) of 119 ng/mL, a concentration in plasma (Rat [1]; 3 h) of 148 ng/mL and a concentration in plasma (Rat [2]; 0.25 h) of 91 ng/mL. It also gave a concentration in plasma (Rat [2]; 4 h) of 43.8 ng/mL, a concentration in plasma (Mouse [3]) of 1690 ng/mL and a concentration in plasma (Rat [4]; 0.5 h) of 255 ng/mL. The concentration in plasma (Rat [4]; 5 h) was 46.6 ng/mL, the concentration in plasma (Mouse [5]) was 202 ng/mL and the concentration in plasma (Mouse [6]) was 3890 ng/mL. It also gave a concentration in plasma (Mouse [7]) of 316 ng/mL, a concentration in plasma (Rat [8]) of 1540 ng/mL and a concentration in plasma (Rat [9]; 10 min) of 128 ng/mL. For the same compound, the concentration in plasma (Rat [9]; 3 h) was 213 ng/mL, the concentration in plasma (Mouse [10]) was 371 ng/mL and the concentration in plasma (Mouse [11]) was 39.7 ng/mL.
`CCC1(c2ccccc2)C(=O)NCNC1=O` [Primidone] gave a concentration in plasma (Rat [12]) of 12500 ng/mL and a concentration in plasma (Rat [13]) of 74300 ng/mL.
In the case of `O=C(O)COc1ccc(Cl)cc1Cl` [2,4-Dichlorophenoxyacetic acid], the concentration in plasma (Hamster; 2.5 min, 2.0 mg/kg, oral) is reported as 217 ng/mL, the concentration in plasma (Hamster; 2.5 min, 8.0 mg/kg, iv) is reported as 127000 ng/mL and the concentration in plasma (Hamster; 5 min, 2.0 mg/kg, oral) is reported as 453 ng/mL. It also gave a concentration in plasma (Hamster; 5 min, 8.0 mg/kg, iv) of 77100 ng/mL, a concentration in plasma (Hamster; 5 min, 8.0 mg/kg, oral) of 19500 ng/mL and a concentration in plasma (Hamster; 5 min, 40 mg/kg, oral) of 81600 ng/mL. It also gave a concentration in plasma (Hamster; 10 min, 2.0 mg/kg, oral) of 2080 ng/mL, a concentration in plasma (Hamster; 10 min, 8.0 mg/kg, iv) of 42400 ng/mL and a concentration in plasma (Hamster; 0.25 h, 2.0 mg/kg, oral) of 7560 ng/mL. The concentration in plasma (Hamster; 0.25 h, 8.0 mg/kg, iv) was 21300 ng/mL, the concentration in plasma (Hamster; 0.25 h, 8.0 mg/kg, oral) was 16500 ng/mL and the concentration in plasma (Hamster; 0.25 h, 40 mg/kg, oral) was 68500 ng/mL. It also gave a concentration in plasma (Hamster; 20 min, 8.0 mg/kg, iv) of 20700 ng/mL, a concentration in plasma (Hamster; 0.5 h, 8.0 mg/kg, oral) of 3990 ng/mL and a concentration in plasma (Hamster; 0.5 h, 40 mg/kg, oral) of 84200 ng/mL. For the same compound, the concentration in plasma (Hamster; 40 min, 8.0 mg/kg, iv) was 3980 ng/mL, the concentration in plasma (Hamster; 1 h, 8.0 mg/kg, iv) was 1050 ng/mL and the concentration in plasma (Hamster; 1 h, 8.0 mg/kg, oral) was 5860 ng/mL. The concentration in plasma (Hamster; 1 h, 40 mg/kg, oral) was 19100 ng/mL, the concentration in plasma (Hamster; 1.5 h, 8.0 mg/kg, iv) was 915 ng/mL and the concentration in plasma (Hamster; 1.5 h, 8.0 mg/kg, oral) was 1080 ng/mL. The concentration in plasma (Hamster; 1.5 h, 40 mg/kg, oral) was 29600 ng/mL, the concentration in plasma (Hamster; 2 h, 8.0 mg/kg, iv) was 186 ng/mL and the concentration in plasma (Hamster; 2 h, 8.0 mg/kg, oral) was 1120 ng/mL. It also gave a concentration in plasma (Hamster; 2 h, 40 mg/kg, oral) of 25400 ng/mL, a concentration in plasma (Hamster; 2.5 h, 2.0 mg/kg, oral) of 1930 ng/mL and a concentration in plasma (Hamster; 4 h, 8.0 mg/kg, oral) of 820 ng/mL. For the same compound, the concentration in plasma (Hamster; 4 h, 40 mg/kg, oral) was 2830 ng/mL, the concentration in plasma (Hamster; 6 h, 8.0 mg/kg, oral) was 1350 ng/mL and the concentration in plasma (Hamster; 6 h, 40 mg/kg, oral) was 2700 ng/mL.
Work on `CC(C)[C@]12CC(=O)[C@H](C)[C@H]1C2` [alpha-Thujone] yielded a concentration in brain (Rat [14]) of 3080 ng/g, a concentration in plasma (Rat [15]) of 83.5 ng/mL and a concentration in plasma (Rat [16]) of 112 ng/mL. It also gave a concentration in brain (Rat [17]) of 994 ng/g, a concentration in plasma (Rat [18]) of 343 ng/mL and a concentration in brain (Rat [19]) of 435 ng/g.
With `O=S(=O)([O-])C(F)(F)C(F)(F)C(F)(F)C(F)(F)C(F)(F)C(F)(F)F.[K+]` [Perfluorohexane-1-sulphonic acid – potassium salt] the concentration in liver (Rat [20]) was 25700 ng/g, the concentration in liver (Rat [21]) was 1580 ng/g and the concentration in brain (Rat [22]) was 1560 ng/g.
Work on `c1ccncc1` [Pyridine] yielded a concentration in plasma (Rat [23]) of 8970 ng/mL, a concentration in plasma (Rat [24]) of 2730 ng/mL and a concentration in plasma (Rat [25]; 0.25 h) of 3670 ng/mL. The concentration in plasma (Rat [25]; 6 h) was 1390 ng/mL and the concentration in plasma (Rat [26]) was 4950 ng/mL.
Compound `C=CCc1ccc(OC)c(OC)c1` [Methyleugenol] has a concentration in plasma (Rat [27]; 10 min) of 254 ng/mL, a concentration in plasma (Rat [27]; 6 h) of 8.85 ng/mL and a concentration in plasma (Rat [28]; 5 min) of 191 ng/mL. The concentration in plasma (Rat [28]; 2 h) was 41.7 ng/mL, the concentration in plasma (Rat [29]; 0.5 h) was 44.9 ng/mL and the concentration in plasma (Rat [29]; 4 h) was 12.7 ng/mL. The concentration in plasma (Rat [30]; 10 min) was 176 ng/mL and the concentration in plasma (Rat [30]; 6 h) was 11.1 ng/mL.
